Test results: ChEMBL document CHEMBL2086318, “Synthesis and in vitro antimycobacterial activity of 2-methoxybenzanilides and their thioxo analogues” (Eur J Med Chem, 2012)
≈ marks a conversion by molar mass, not a printed value.

What was measured:
Type in all cases: functional
[1] = tested on: Mycobacterium avium; assay: Antimycobacterial activity against Mycobacterium avium My 330/88 after 21 days by micromethod; conditions: My 330/88, 504 h
[2] = tested on: Mycobacterium tuberculosis; assay: Antimycobacterial activity against Mycobacterium tuberculosis My 331/88 after 14 days by micromethod; conditions: My 331/88, 336 h
Summary of the method: (§1)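 MIC by micromethod at 37 °C, read after 14 and 21 days. Inocula were M. tuberculosis My 331/88 at 10^-3 dilution and M. avium My 330/88 at 10^-5 dilution. Compounds added in DMSO across 1000, 500, 250, 125, 62.5, 32, 16, 8, 4, 2, 1 and 0.5; isoniazid standard in sterile water. MIC taken as the lowest concentration inhibiting growth.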

[3] = tested on: Mycobacterium tuberculosis; assay: Antimycobacterial activity against Mycobacterium tuberculosis My 331/88 after 21 days by micromethod; conditions: My 331/88, 504 h; summary of the method: as §1
[4] = tested on: Mycobacterium kansasii; assay: Antimycobacterial activity against Mycobacterium kansasii My 6509/96 clinical isolate after 21 days by micromethod; conditions: My 6509/96, 504 h
[5] = tested on: Mycobacterium kansasii; assay: Antimycobacterial activity against Mycobacterium kansasii My 235/80 after 7 days by micromethod; conditions: My 235/80, 168 h
[6] = tested on: Mycobacterium kansasii; assay: Antimycobacterial activity against Mycobacterium kansasii My 6509/96 clinical isolate after 7 days by micromethod; conditions: My 6509/96, 168 h
[7] = tested on: Mycobacterium kansasii; assay: Antimycobacterial activity against Mycobacterium kansasii My 6509/96 clinical isolate after 14 days by micromethod; conditions: My 6509/96, 336 h
[8] = tested on: Mycobacterium avium; assay: Antimycobacterial activity against Mycobacterium avium My 330/88 after 14 days by micromethod; conditions: My 330/88, 336 h
[9] = tested on: Mycobacterium kansasii; assay: Antimycobacterial activity against Mycobacterium kansasii My 235/80 after 21 days by micromethod; conditions: My 235/80, 504 h
[10] = tested on: Mycobacterium kansasii; assay: Antimycobacterial activity against Mycobacterium kansasii My 235/80 after 14 days by micromethod; conditions: My 235/80, 336 h

Structure (SMILES) | MIC [1] [µM] | MIC [2] [µM] | MIC [3] [µM] | MIC [4] [µM] | MIC [5] [µM] | MIC [6] [µM] | MIC [7] [µM] | MIC [8] [µM] | MIC [9] [µM] | MIC [10] [µM]
COc1ccc(Cl)cc1C(=S)Nc1ccc(Cl)c(Cl)c1 | 62.5 (≈ 21.7 µg/mL) | 8 (≈ 2.77 µg/mL) | 8 (≈ 2.77 µg/mL) | 125 (≈ 43.3 µg/mL) | 32 (≈ 11.1 µg/mL) | 62.5 (≈ 21.7 µg/mL) | 125 (≈ 43.3 µg/mL) | 32 (≈ 11.1 µg/mL) | 62.5 (≈ 21.7 µg/mL) | 62.5 (≈ 21.7 µg/mL)
COc1ccc(Cl)cc1C(=O)Nc1ccc(Cl)c(Cl)c1 | 250 (≈ 82.6 µg/mL) | 125 (≈ 41.3 µg/mL) | 125 (≈ 41.3 µg/mL) | 125 (≈ 41.3 µg/mL) | 62.5 (≈ 20.7 µg/mL) | 62.5 (≈ 20.7 µg/mL) | 125 (≈ 41.3 µg/mL) | 250 (≈ 82.6 µg/mL) | 250 (≈ 82.6 µg/mL) | 250 (≈ 82.6 µg/mL)
COc1ccc(Cl)cc1C(=O)Nc1ccc(C(F)(F)F)cc1 | 250 (≈ 82.4 µg/mL) | 250 (≈ 82.4 µg/mL) | 250 (≈ 82.4 µg/mL) | 250 (≈ 82.4 µg/mL) | 125 (≈ 41.2 µg/mL) | 62.5 (≈ 20.6 µg/mL) | 250 (≈ 82.4 µg/mL) | 250 (≈ 82.4 µg/mL) | 500 (≈ 165 µg/mL) | 500 (≈ 165 µg/mL)
NNC(=O)c1ccncc1 [ISONIAZID] | 250 (≈ 34.3 µg/mL) | 0.5 (≈ 0.0686 µg/mL) | 0.5 (≈ 0.0686 µg/mL) | 4 (≈ 0.549 µg/mL) | > 250 | 4 (≈ 0.549 µg/mL) | 4 (≈ 0.549 µg/mL) | 200 (≈ 27.4 µg/mL) | 250 (≈ 34.3 µg/mL) | 200 (≈ 27.4 µg/mL)
COc1cc(Cl)ccc1C(=O)Nc1ccc(Cl)c(Cl)c1 | 125 (≈ 41.3 µg/mL) | 125 (≈ 41.3 µg/mL) | 125 (≈ 41.3 µg/mL) | 125 (≈ 41.3 µg/mL) | 125 (≈ 41.3 µg/mL) | 125 (≈ 41.3 µg/mL) | 125 (≈ 41.3 µg/mL) | 125 (≈ 41.3 µg/mL) | 125 (≈ 41.3 µg/mL) | 125 (≈ 41.3 µg/mL)
COc1cc(Cl)ccc1C(=O)Nc1cccc(C(F)(F)F)c1 | 125 (≈ 41.2 µg/mL) | 250 (≈ 82.4 µg/mL) | 250 (≈ 82.4 µg/mL) | 125 (≈ 41.2 µg/mL) | 125 (≈ 41.2 µg/mL) | 125 (≈ 41.2 µg/mL) | 125 (≈ 41.2 µg/mL) | 125 (≈ 41.2 µg/mL) | 250 (≈ 82.4 µg/mL) | 250 (≈ 82.4 µg/mL)
COc1cc(Cl)ccc1C(=S)Nc1cccc(Br)c1 | 125 (≈ 44.6 µg/mL) | 32 (≈ 11.4 µg/mL) | 32 (≈ 11.4 µg/mL) | 125 (≈ 44.6 µg/mL) | 125 (≈ 44.6 µg/mL) | 125 (≈ 44.6 µg/mL) | 125 (≈ 44.6 µg/mL) | 125 (≈ 44.6 µg/mL) | 125 (≈ 44.6 µg/mL) | 125 (≈ 44.6 µg/mL)
COc1ccc(Cl)cc1C(=O)Nc1ccc(Cl)cc1 | 62.5 (≈ 18.5 µg/mL) | 62.5 (≈ 18.5 µg/mL) | 62.5 (≈ 18.5 µg/mL) | 125 (≈ 37 µg/mL) | 62.5 (≈ 18.5 µg/mL) | 62.5 (≈ 18.5 µg/mL) | 125 (≈ 37 µg/mL) | 62.5 (≈ 18.5 µg/mL) | 250 (≈ 74 µg/mL) | 250 (≈ 74 µg/mL)
COc1cc(Cl)ccc1C(=O)Nc1cccc([N+](=O)[O-])c1 | 125 (≈ 38.3 µg/mL) | 125 (≈ 38.3 µg/mL) | 125 (≈ 38.3 µg/mL) | 125 (≈ 38.3 µg/mL) | 125 (≈ 38.3 µg/mL) | 125 (≈ 38.3 µg/mL) | 125 (≈ 38.3 µg/mL) | 125 (≈ 38.3 µg/mL) | 250 (≈ 76.7 µg/mL) | 250 (≈ 76.7 µg/mL)
COc1cc(Cl)ccc1C(=O)Nc1ccc([N+](=O)[O-])cc1 | 250 (≈ 76.7 µg/mL) | 250 (≈ 76.7 µg/mL) | 250 (≈ 76.7 µg/mL) | 125 (≈ 38.3 µg/mL) | 125 (≈ 38.3 µg/mL) | 125 (≈ 38.3 µg/mL) | 125 (≈ 38.3 µg/mL) | 250 (≈ 76.7 µg/mL) | 250 (≈ 76.7 µg/mL) | 250 (≈ 76.7 µg/mL)
COc1ccc(Cl)cc1C(=O)Nc1cccc(C(F)(F)F)c1 | 125 (≈ 41.2 µg/mL) | 4 (≈ 1.32 µg/mL) | 16 (≈ 5.28 µg/mL) | 16 (≈ 5.28 µg/mL) | 4 (≈ 1.32 µg/mL) | 4 (≈ 1.32 µg/mL) | 4 (≈ 1.32 µg/mL) | 125 (≈ 41.2 µg/mL) | 16 (≈ 5.28 µg/mL) | 4 (≈ 1.32 µg/mL)
COc1ccc(Cl)cc1C(=S)Nc1ccc(C(F)(F)F)cc1 | 16 (≈ 5.53 µg/mL) | 16 (≈ 5.53 µg/mL) | 16 (≈ 5.53 µg/mL) | 16 (≈ 5.53 µg/mL) | 8 (≈ 2.77 µg/mL) | 8 (≈ 2.77 µg/mL) | 16 (≈ 5.53 µg/mL) | 16 (≈ 5.53 µg/mL) | 32 (≈ 11.1 µg/mL) | 16 (≈ 5.53 µg/mL)
COc1cc(Cl)ccc1C(=S)Nc1ccc([N+](=O)[O-])cc1 | 16 (≈ 5.16 µg/mL) | 8 (≈ 2.58 µg/mL) | 32 (≈ 10.3 µg/mL) | 32 (≈ 10.3 µg/mL) | 16 (≈ 5.16 µg/mL) | 16 (≈ 5.16 µg/mL) | 16 (≈ 5.16 µg/mL) | 16 (≈ 5.16 µg/mL) | 32 (≈ 10.3 µg/mL) | 32 (≈ 10.3 µg/mL)
COc1ccc(Cl)cc1C(=S)Nc1cccc([N+](=O)[O-])c1 | 250 (≈ 80.7 µg/mL) | 250 (≈ 80.7 µg/mL) | 250 (≈ 80.7 µg/mL) | 250 (≈ 80.7 µg/mL) | 62.5 (≈ 20.2 µg/mL) | 62.5 (≈ 20.2 µg/mL) | 250 (≈ 80.7 µg/mL) | 250 (≈ 80.7 µg/mL) | 250 (≈ 80.7 µg/mL) | 250 (≈ 80.7 µg/mL)
